The results in this text go back to ChEMBL document CHEMBL2163285, “Chrolactomycins from the actinomycete actinospica” (2012).

What all share (assay type): functional
For one experiment, the system named is Bacillus subtilis. Kind of experiment: Antimicrobial activity against Bacillus subtilis 168 assessed as growth inhibition after 20 to 24 hrs by broth microdilution method. The essentials: (§1)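 CLSI broth microdilution in Mueller Hinton broth supplemented with 20 mg/L CaCl2 and 10 mg/L MgCl2. Cells from frozen stocks were seeded at 5 × 10^5 cfu/mL and incubated at 37 °C, then read after 20−24 h. The MIC is the lowest concentration giving complete suppression of visible growth.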
On the technique in general: Dilution methods test growth across graded concentrations, often in twofold steps.

A further experiment deals with Micrococcus luteus. Kind of experiment: Antimicrobial activity against Micrococcus luteus 108 assessed as growth inhibition after 20 to 24 hrs by broth microdilution method. The essentials:
as §1

For a further experiment, the system named is Streptococcus pyogenes. Kind of experiment: Antimicrobial activity against Streptococcus pyogenes 49 assessed as growth inhibition after 20 to 24 hrs by broth microdilution method. Summed up: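 Streptococcus pyogenes was grown in Todd Hewitt broth and tested by CLSI broth microdilution. The MIC is the lowest concentration causing complete suppression of visible growth.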

Experiment [1] concerns Staphylococcus aureus. The experiment is described as follows: Antimicrobial activity against Staphylococcus aureus ATCC 29213 assessed as growth inhibition after 20 to 24 hrs by broth microdilution method. Summed up: as §1
Experiment [2] has as its system Staphylococcus aureus. Kind of experiment: Antimicrobial activity against Staphylococcus aureus ATCC 6538P assessed as growth inhibition after 20 to 24 hrs by broth microdilution method. Summed up: as §1

In brackets after ≈: the same amount, converted by molar mass.

In general, MIC refers to the lowest concentration found to suppress growth. On to `CN[C@H](CC(C)C)C(=O)N[C@H]1C(=O)N[C@@H](CC(N)=O)C(=O)N[C@H]2C(=O)N[C@H]3C(=O)N[C@H](C(=O)N[C@H](C(=O)O)c4cc(O)cc(O)c4-c4cc3ccc4O)[C@H](O)c3ccc(c(Cl)c3)Oc3cc2cc(c3O[C@@H]2O[C@H](CO)[C@@H](O)[C@H](O)[C@H]2O[C@H]2C[C@](C)(N)[C@H](O)[C@H](C)O2)Oc2ccc(cc2Cl)[C@H]1O` [VANCOMYCIN], for which the figures for the MIC in the experiment on Bacillus subtilis and with Micrococcus luteus were 0.25 µg/mL (≈ 0.173 µM) and 0.125 µg/mL (≈ 0.0863 µM), respectively.
Regarding `C=C1C(=O)[C@]2(OC)C(=O)O[C@@]34C[C@H](C)C(C(=O)O)=C[C@@H]3CCC[C@@H](C)C[C@@H](C)[C@H]1O[C@H]24` (relative stereo), the MIC stood at 16 µg/mL (≈ 37 µM) in the experiment on Streptococcus pyogenes; 8 µg/mL (≈ 18.5 µM) with Bacillus subtilis; 8 µg/mL (≈ 18.5 µM) in the experiment with Micrococcus luteus; 2 µg/mL (≈ 4.62 µM) in the experiment with Staphylococcus aureus [1]; 2 µg/mL (≈ 4.62 µM) in the experiment with Staphylococcus aureus [2].
As for `C=C1C(=O)[C@]2(OC)C(=O)O[C@@]34C[C@H](C)C(C(=O)O)=C[C@@H]3CCC[C@@H](C)[C@H](O)[C@@H](C)[C@H]1O[C@H]24` (relative stereo), the MIC with Streptococcus pyogenes is 8 µg/mL (≈ 17.8 µM); in the experiment with Bacillus subtilis, 128 µg/mL (≈ 285 µM); in the experiment with Micrococcus luteus, 8 µg/mL (≈ 17.8 µM); in the experiment with Staphylococcus aureus [1], 64 µg/mL (≈ 143 µM); with Staphylococcus aureus [2], 32 µg/mL (≈ 71.3 µM).
